Source: paper PMC3999704 (Current Chemical Genomics and Translational Medicine, 2014)

Key:
Type in all cases: cell-based, rat
[1] = test system: thyroid hormone receptor (TR); conditions: 24 well format, 24h, normalized to total protein values
How it was run: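 GH3.TRE-Luc cells were seeded at 150,000/well in DMEM:F12 with 15 mM HEPES, 10% FBS and Pen/Strep. After 24 h the medium was changed to PCM medium for another 24 h. Cells were then exposed 24 h to ligands in 0.2% DMSO. Luciferase was read from lysed cells and cell number estimated by BCA protein assay. Duplicates per dose, ≥3 experiments.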

GH3.TRE-Luc cells = assay: Cell viability assay, intracellular ATP content; conditions: over the range of concentrations used within the 24 h treatment, presence of 1 nM T3
[2] = test system: thyroid hormone receptor (TR); assay: qHTS GH3.TRE-Luc luciferase reporter gene assay, agonist mode; conditions: LOPAC library screen
How it was run: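 Cells were held 20 h in serum-free assay medium (DMEM:F12 with insulin, ethanolamine, selenite, apotransferrin and BSA), then detached and dispensed in 5 µl/well. After 4–5 h at 37°C, compound or DMSO was pinned in (final DMSO 0.46 or 0.92%) for 24 h. One-Glo was added, 30 min at room temperature, then luminescence read. Data were normalized to 100 nM T3 (100%) and DMSO (0%).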

Row | SMILES | induction of the reporter gene luciferase activity [1] | further results
1 | C/C(=C\c1ccc(C(=O)O)cc1)c1ccc2c(c1)C(C)(C)CCC2(C)C [TTNPB] | neither the RAR-specific ligand TTNPB nor the LXR-specific ligand T0901317 activated the reporter gene | –
2 | O=c1[nH]cc(F)c(=O)[nH]1 [5-fluorouracil] | – | cytotoxicity (GH3.TRE-Luc cells): without apparent cytotoxicity
3 | N[C@@H](Cc1cc(I)c(Oc2ccc(O)c(I)c2)c(I)c1)C(=O)O [T3, triiodothyronine] | showed the expected induction profiles | –
4 | O=S(=O)(c1ccccc1)N(CC(F)(F)F)c1ccc(C(O)(C(F)(F)F)C(F)(F)F)cc1 [T0901317] | neither the RAR-specific ligand TTNPB nor the LXR-specific ligand T0901317 activated the reporter gene | –
5 | NCCCC(=O)O [GABA] | – | response in this assay [2]: did not show any response
